This sample holds only a part of the variants without activity.

Data on 37 variants can be found in the RNAGym collection of RNA variant scans (doi:10.1126/science.aae0568).

The labels stand for the following.
B1: tRNA (parent)
chain: GUUCCGUUGGCGUAAUGGUAACGCGUCUCCCUCCUAAGGAGAAGACUGCGGGUUCGAGUCCCGUACGGAACG

In the series the parent is B1. Description: yeast fitness relative to wild type (ratio to wild type); higher = fitter; tRNA-Arg(CCU), competitive growth, 37 C, YPD. The procedure, abridged:
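Amplicons of the tRNA-Arg(CCU) gene were sequenced, 100-nucleotide paired-end, from the start population and from each end population of a pooled yeast competition. The competition, in six parallel replicates, lasted 24 hours in YPD at 37°C. Fitness relative to wild type was calculated from changes in genotype frequencies. Genotypes had to have ≥ 100 starting reads, and estimates < 0.5 were set to 0.5.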
With GUUCCGUCGGCGUAAUGGUAACGCGUCUCCCUCCUAAGGGGACGACUGCGGGUUCGAGUCCCGUACGGUACG [U8C A40G A43C A69U], the yeast fitness was no more than 0.5.
Under GUUCCGUCGGCGUAAUGGUAAAGCGUCUCCCUCCUCAGGAGAAGACUGCGGGUUCGAGUCCCCUACAGAACG [U8C C22A A36C G63C G67A] stands no more than 0.5; under GUUCCGUCGGCGUAAUGGUAACGCGUCUCCCUCCUACGGAGAAGACUGCGAGUUCGAGUCCCGUACGGAACG [U8C A37C G51A], no more than 0.5; under GUUCCGUCGGCGUAAUGGUAACGCGUCUCCCUCCUCAGGAGAAGACUGCGGGUUCGAGUCCCGUACGGAACG [U8C A36C], 0.577.
Under GUUCCGUCGGCGUAAUGGUAAGGCGUCACCCUGCUAAGGAGAAGACUGCGGGUUCGCGUCCCGUACGGAACG [U8C C22G U28A C33G A57C] stands no more than 0.5.
Under GUUCCGUCGGGGUAAUGGUAACGCGUCUCCCUCCUAAGGAGAAGACUGCGGGUUCGAGUCCCGUACGGUACG [U8C C11G A69U] stands no more than 0.5; under GUUCCGUCGGGGUAAUGGUAACGCAUCUCCCUCCUAAGGAGAAGACUGCGGGUUCGAGUACUGUACGCAACG [U8C C11G G25A C60A C62U G68C], no more than 0.5; under GUUCCGUCGGCGUAAUGGUAACGCGUCUCCCUCCUAAGGCGAAGACUGCGGGUUCGAGUCCCGUCCGCAACG [U8C A40C A65C G68C], no more than 0.5.
For GUUCCGUCGGCGUAAUGGUAACGCGUCUCCCUCCUAAGGAGAUGACUGCGGGUUCGAGUCCCGUACGGAACG [U8C A43U], the yeast fitness is 1.03.
For GUUCCGUCGGCGUAAUGGUAACGCGUCUCCCUCCUAAGGAGAGGACUGCGGGUUCGAGUCCCGUACGGAACG [U8C A43G], the yeast fitness worked out at 0.93.
Under GUUCCGUCGGCGUAAUGGUAAGGCGUCUCCCUCCUAAGGAGAAGACUGUGGGUUCGAGUCCCGUACGGAACG [U8C C22G C49U] stands 0.726.
Under GUUCCGUCGGCGUAAUGGUAUCGCGUCUCCCUCAUAAGGCGAAGACUGCGGGUUCGAGUCCCGUACGGAACG [U8C A21U C34A A40C] stands 0.627.
For GUUCCGUCGGCGUAAUGGUAACGCGUCUCCCUCCUAAGGAGACGACUGGGGGUUCGGGUCCCGUACGGAACG [U8C A43C C49G A57G] the value was no more than 0.5; for GUUCCGUCGGCGUAAUGGUAAAGCGUCUCCCUCCUCAGGAGAAGACUGCGGGUUCGAGUCCCCUACGGAACG [U8C C22A A36C G63C], no more than 0.5; for GUUCCGUCGGGGUACUGGUAACGCGUCUCCCUCCUAAGGAGAAGACUGCGGGUUCGAGUCCCGUACGGACCG [U8C C11G A15C A70C], no more than 0.5.
As for GUUCCGUCGGCGUAAUGGUAACGCGUCUCCCUCCUAAGGAGAAGCCUGCGGGUUCGAGUCCCGUACGGUACG [U8C A45C A69U], the yeast fitness came to 0.765.
GUUCCGUCGGCGUAAUGGUAACGCGUCUCCCUCCUAAGGAGAAGUCUGCGGGUUCGAGUCCCGUACGGAACG [U8C A45U]: the yeast fitness was determined as 0.923.
With GUUCCGUCGGCGUAAUGGUAAAGCGUCUCCCUGCUAAGCAGAAGAUUGCGGAUUCGAGUCCCGUAUGGAACG [U8C C22A C33G G39C C46U G52A C66U], the yeast fitness was no more than 0.5.
For the variant GUUCCGUCGGCGUAAUGGUAUCGCGUCUCCCUCCUAAGGAGAAGACUGCGGGUUCCAGUCCCACACCGAACG [U8C A21U G56C G63A U64C G67C], the yeast fitness was no more than 0.5.
Under GUUCCGUCGGCGUAAUGGUAACGCGUCUCCCUCCUAAGGAGAAGACUGCGGGUUCGAGUCCCGUUCGGAACG [U8C A65U] stands 0.957.
As for GUUCCGUCGGCGUAAUGGUAACGCGUCUCCCUCCUAAGGGGAAGACUGCGGGUUCGAGUCCCGUACGGAACG [U8C A40G], the yeast fitness was found to be 0.877.
Under GUUCCGUCGGCGUAAUGGUAACGCGUCUCCCUCCUAAGGCGAAGACUGCGGGUUCGAGUCCCGUACGGAACG [U8C A40C] stands 1.02; under GUUCCGUCGGCGUAAUGGUAACGCGUCUCCCUCCUAAGGUGAAGACUGCGGGUUCGAGUCCCGUACGGAACG [U8C A40U], 0.903; under GUUCCGUCGGCGUAAUGGUAACGCGUCUCCCUCCUCAGGAGAAGACUGCGGGUUCGAGUCCCGUACCGAACG [U8C A36C G67C], no more than 0.5.
Under GUUCCGUCGGAGUAAUGGUAACGCGUCUCCCUCCUAAGGAGAUGACUCCGGGUUCGAGUGCCGUACGGAACG [U8C C11A A43U G48C C60G] stands no more than 0.5; under GUUCCGUCGGAGUAAUGGUAACGCGUCUCCCUCCUAAGGAGGUGAUUGCGGGUUCGAGUCCUGUACGGAACG [U8C C11A A42G A43U C46U C62U], no more than 0.5.
On to GUUCCGUCGGCGUAAUGGUAACGCGUCUCCCUCCUGAGGAGAAGACUGCGGGUUCGAGUCCCGUACGGACCG [U8C A36G A70C], for which the yeast fitness came out at 0.644.
As for GUUCCGUCGGCGUAAUGGUAACGCGUCUCCCUCCUAAGGAGGAGACUGCGGGUUCGAGUCCCGUACGGAACG [U8C A42G], the yeast fitness came out at 0.995.
For GUUCCGUCGGCGUAAUGGUAACGCGUCUCCCUCCUCAGGAAAAGACUGCGGGUUCGAGUCCCGUACGACACG [U8C A36C G41A G68A A69C] the value was no more than 0.5.
For GUUCCGUCGGUGUAAUGGUAACGCGUCUCCUUCCUAAGGAGAAGACUGCGGGUUCGAGUCCCGUACGGAACG [U8C C11U C31U] the value was 0.576; for GUUCCGUCGGCGUAAUGGUAACGCGUCUCCCUCCUAAGGAGAAGCCUGCGGGUUCGAGUCCCGUCCGGAACG [U8C A45C A65C], no more than 0.5; for GUUCCGUCGGCGUAAUGGUAACGCGUCUCCCUCCUAGGCAGAAGACUGCGGGUUCGAGUCCCGUACGGAACG [U8C A37G G39C], no more than 0.5.
Under GUUCCGUCGGCGUAAUGGUAACGGGUUUCCCUCCUAAGGAGAAGACUGCGGGUUAGAGUCCCGUACGGAACG [U8C C24G C27U C55A] stands no more than 0.5.
As for GUUCCGUCGGCGUAAUGGUAACGCGUCUCCCUCCUAAGGAGGAGACUGCGGGUUAGAGUCCCGUACGGAACG [U8C A42G C55A], the yeast fitness is no more than 0.5.
Regarding GUUCCGUCGGUGUAAUGGUAACACGUCUCCUUCCUAAGGAGAAGCCUACGGGUUCGAGUCCCGUACAGAACG [U8C C11U G23A C31U A45C G48A G67A], the yeast fitness was no more than 0.5.
For GUUCCGUCGGUGUACUGGUAGCGGGUCACCCUCCUAAGGAGAAGACUGCGGGUUCGAGUCCCGUACGGAACG [U8C C11U A15C A21G C24G U28A] the value was no more than 0.5.
Turning to GUUCCGUCGGCGUAAUGGUAACGCGUCUCCCUCCUGAGGAGAAAAUUGCGGGUUCGAGUCCCGUACGGAACG [U8C A36G G44A C46U], the yeast fitness worked out at 0.674.
